Assay results taken from PMC7606181 (Acta Pharmaceutica Sinica. B, 2019).

Experiments:
[1] = HE staining of major organs; assay type: in vivo, BALB/c mice; conditions: after treatment, compared with PBS group
[2] = system: 4T1 cells; assay: Cytotoxicity MTT assay; assay type: cell-based, mouse
[3] = Hematological analysis and serum biochemical analysis; assay type: in vivo, BALB/c mice; conditions: mice, i.v., GEM-equivalent 4 mg/kg, 5 times
Method in brief: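 Mice were split into 4 groups (n = 3): PBS or test preparations i.v. at GEM-equivalent 4 mg/kg, every 2 days for 5 doses. After treatment, blood was taken for haematology and serum for biochemistry.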

[4] = Pharmacokinetic assay; assay type: in vivo, BALB/c mice
[5] = system: 4T1 cells; assay: Scratch healing assay; assay type: cell-based, mouse; conditions: 12 h
Method in brief: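 4T1 monolayers at about 90% confluence were scratched in a straight line and rinsed with PBS. They were then incubated 12 h in medium with PBS or test agents (GEM-equivalent 0.1 μg/mL). Images were taken at 0 and 12 h, and healing rate was calculated by image analysis.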

[6] = Long-term stability in water at 4 °C; assay type: physicochemical
Method in brief: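 Micelle solutions at 0.5 mg/mL in water were stored at 4 °C, alongside a TPGS-stabilised prodrug formulation as control. Appearance and particle size were recorded until precipitation appeared.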

[7] = system: MMP-9; conditions: cited from earlier work
[8] = system: 4T1 tumor-bearing mice; assay: In vivo tumor-targeting assay and biodistribution; design: species or system BALB/c mice; conditions: i.v.
Method in brief: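 Female BALB/c mice (about 5 weeks) carried mammary-pad 4T1 tumours (1 × 10^6 cells) and were used on day 10. Groups (n = 9) got PBS, DiD-loaded micelles or free DiD in propylene glycol/PBS 1:1, at 20 μg DiD per mouse via tail vein. Whole-body imaging at 1–24 h; ex vivo organ imaging at 4, 8 and 24 h (3 per point); confocal of 24 h tumour sections.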

[9] = Content of GEM; assay type: physicochemical; conditions: toluidine blue spectrophotometry
Method in brief: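 LMWH content: samples at 40 μg/mL were mixed with 0.005% toluidine blue in PBS (pH 7.4) and shaken 30 s. Hexane was added and shaken 1 min, and the aqueous layer was read at 630 nm. GEM content: acid/CuCl2 hydrolysis at 70 °C for 12 h, then filtration and C18 HPLC. Mobile phase was ammonium acetate pH 5.7/methanol 90:10 at 1 mL/min, UV 268 nm.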

[10] = system: platelets adhering to 4T1 cells; assay: Interaction of tumor cells with platelets; assay type: cell-based, mouse; conditions: LMWH-equivalent 80 μg/mL, compared with PBS group
Method in brief: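 4T1 cells at about 80% confluency were pre-incubated 20 min with test agents or PBS (LMWH-equivalent 80 μg/mL). Washed platelets from fresh blood were labelled with 5 μmol/L calcein AM, added, and co-cultured 2 h. After washing, cells were lysed in DMSO and fluorescence read at Ex 490 / Em 515 nm.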

[11] = system: MMP-9; assay: Detection of MMP-9 by Western blot in 4T1 cells; assay type: cell-based, mouse; conditions: 24 h, LT 100 μg/mL, LMWH 60 μg/mL
Method in brief: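 4T1 cells at about 60% confluency were exposed for 24 h to fresh medium containing test agents or PBS. Lysates were centrifuged at 15,700×g, 4 °C, 15 min. Supernatant proteins were run on 6% SDS-PAGE and blotted to PVDF. Blots were probed with MMP-9 antibody and HRP-labelled anti-goat secondary, then imaged.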

[12] = system: red blood cell (RBC) suspension from mouse; assay: Hemolysis assay; assay type: cell-based; conditions: 0.3% Triton
[13] = Tail bleeding assay; assay type: in vivo, BALB/c mice; conditions: mice, i.v., LMWH-equivalent 20 mg/kg, 30 min after injection, versus PBS
Method in brief: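 Mice were split into 3 groups (n = 3): PBS or test agents i.v. at LMWH-equivalent 20 mg/kg. At 30 min, 3 mm of tail tip was cut and the tail immersed in PBS at 37 °C. The endpoint was time to complete cessation of bleeding.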

[14] = system: 4T1 solid tumor; assay: In vivo anti-tumor assay, 4T1 solid tumor model; design: species or system BALB/c mice; conditions: day 18
Method in brief: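 Female BALB/c mice received 1 × 10^6 4T1 cells in the mammary pad. From day 5 they were grouped (n = 6) and dosed via tail vein with PBS or test preparations. Doses were GEM-equivalent 4 mg/kg and LMWH-equivalent 18.4 mg/kg, every 2 days for 5 doses. On day 18, tumours and major organs were taken for H&E staining.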

[15] = female, BALB/c, mouse, plasma, iv, 4 mg/kg

Compound: Nc1ccn([C@@H]2O[C@H](CO)[C@@H](O)C2(F)F)c(=O)n1 [GEM, Gemcitabine]
- HE staining of other organs [1]: myocardial rupture and glomerular effusion
- cytotoxicity ([2]; MTT, 48 h): concentration-dependent cytotoxicity
- relative cytotoxicity ([2]; concentration of GEM more than 0.037 μg/mL): more cytotoxic than GLT
- levels of CK (creatine kinase) in serum [3]: increased
- number of white blood cells (WBC) and neutrophilic granulocyte (Gran) ([3]; compared with PBS group): decrease
- clearance [4, 15]: 5.67 mL/min/kg
- half-life [4, 15]: 36.9 ± 2.22 min
- V1 ([4]; mice, i.v., GEM-equivalent 4 mg/kg, plasma GEM): 0.027 ± 0.015 L/kg
- scratch healing rate (in words, versus PBS) [5]: healing rates decreased

Compound: Cc1c(C)c2c(c(C)c1OC(=O)CCC(=O)Nc1ccn(C3OC(CO)C(O)C3(F)F)c(=O)n1)CCC(C)(CCCC(C)CCCC(C)CCCC(C)C)O2 (stereo not shown) [GT, GEM-TOS]
- long-term stability (appearance, particle size) [6]: aggregated to form precipitates in 6 h

Compound: Cc1c(C)c2c(c(C)c1OC(=O)CCC(=O)O)CC[C@@](C)(CCC[C@H](C)CCC[C@H](C)CCCC(C)C)O2 [TOS, D-α-tocopherol succinate]
- secretion of MMP-9 in B16F10 cells [7]: inhibited

Compound: CCCCCCCCCCCCCCCCCCN1C(=CC=CC=CC2=[N+](CCCCCCCCCCCCCCCCCC)c3ccccc3C2(C)C)C(C)(C)c2ccccc21 [free DiD, 1,1′-dioctadecyl-3,3,3′,3′-tetramethylindodicarbocyanine]
- main site of signal [8]: mainly showed in liver

Compound: LMWH-TOS [LT]
- content of LMWH [9]: 47%
- cell viability ([2]; up to 250 μg/mL): almost did not affect cell viability
- number of adhesive platelets on tumor cells [10]: significantly decreased
- MMP-9 secreted by 4T1 cells [11]: significantly inhibited

Compound: Triton
- erythrocyte lysis (positive control) [12]: complete cell lysis

Compound: low-molecular-weight heparin [LMWH]
- bleeding time [13]: no significant difference
- HE staining of tumor [14]: retained their complete microstructures
- number of adhesive platelets on tumor cells [10]: significantly decreased
- MMP-9 secreted by 4T1 cells [11]: did not have obvious effect
- scratch healing rate (in words, versus PBS) [5]: healing rates decreased
